These results are taken from ChEMBL document CHEMBL1124035, “1-Amino-substituted 4-methyl-5H-pyrido[4,3-b]indoles (gamma-carbolines) as tricyclic analogues of ellipticines: a new class of antineoplastic agents” (1988).

The structures appear in SMILES notation.

In experiment [1] the test system is Mus musculus. The experiment is described as follows: Weight change in g when a dose of 100 mg/kg intravenous administration to P388 leukemia mice model. The format is functional. A digest of the protocol: (§1)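 Mice (10 per group) were inoculated ip at D0 with 10^6 P388 leukemia cells and given a single iv dose at D1. Read-outs were weight change (g), median survival day, T/C % versus controls and survivors at D30.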

In experiment [2] the test system is Mus musculus. The experiment is described as follows: Median survival day of B16 melanoma infected mice when a dose of 1.25 mg/kg administered intraperitoneally. Type of experiment: functional. To be noted: route intraperitoneal. A digest of the protocol: (§2)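 B16 melanoma in hybrid BD F1 mice. At D0 each mouse was inoculated ip with 0.5 mL of homogenate made from 1 g of tumour in 10 mL of physiological serum. Compounds were given ip daily at the stated doses for 9 days (D1-9), with cis-platinum 0.5 mg/kg under the same schedule as positive control.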

Experiment [3] concerns Mus musculus. Description: Median survival day of B16 melanoma infected mice when a dose of 2.5 mg/kg administered intraperitoneally. Type of experiment: functional. The conditions noted are these: route intraperitoneal. A digest of the protocol:
as §2

Experiment [4] concerns Mus musculus. Description: Median survival day in P388 leukemia model when a dose of 50 mg/kg administered intravenously to mice. The format is functional. To be noted: route intravenous. Summed up:
(§3)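 P388 leukaemia in CDF1 hybrid mice, 10 per group. At D0, 10^6 viable cells were inoculated ip, followed by a single iv dose on D1. Weight change, median survival day, T/C (treated/control median survival × 100) and survivors at D30 were recorded.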

The test system of experiment [5] is Mus musculus. Description: Antitumor activity against P388 cells at a dose of 40 mg/kg administered intraperitoneally to P388 leukemia model. Type of experiment: functional. To be noted: route intraperitoneal. Summed up:
(§4)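 Mice were inoculated ip with 10^6 P388 leukemia cells at D0, then given a single ip drug dose on D1. Weight change was recorded. T/C % = median survival day of treated / controls × 100; survivors counted at D30; 10 mice per dose group, 20 controls.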

Experiment [6] has as its system Mus musculus. Description: Antitumor activity against L1210 leukemia mice model at a dose of 20 mg/kg administered intravenously. The format is functional. The conditions noted are these: route intravenous. A digest of the protocol: (§5)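 P388 (10^6 cells) or L1210 (10^5 cells) leukemia was inoculated ip in mice at D0, followed by a single iv drug treatment on D1. Weight change was recorded. T/C % = median survival day of treated / controls × 100; survivors noted at D30; 10-15 mice per group.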

Experiment [7] has as its system Mus musculus. Description: Antitumor activity against P388 cells at a dose of 10 mg/kg administered intraperitoneally to P388 leukemia model. The format is functional. The conditions noted are these: route intraperitoneal. A digest of the protocol: as §4
Experiment [8] deals with Mus musculus. The experiment is described as follows: Weight change in g when a dose of 50 mg/kg intravenous administration to P388 leukemia mice model. The format is functional. A digest of the protocol:
as §1

Experiment [9] deals with Mus musculus. Description: Survivors at day 30 when a dose of 50 mg/kg administered intravenously to P388 leukemia mice model; 0/10. To be noted: route intravenous. Type of experiment: functional.
The test system of experiment [10] is Mus musculus. Description: Survivors at day 30 when a dose of 5 mg/kg to P388 leukemia model; 0/10. Type of experiment: functional.
Experiment [11] has as its system Mus musculus. The experiment is described as follows: Weight change in g when a dose of 10 mg/kg administered intraperitoneally B16 melanoma infected mice. The conditions noted are these: route intraperitoneal. Type of experiment: functional. Summed up: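 Hybrid BDF1 mice were inoculated ip at D0 with 0.5 mL of B16 melanoma homogenate (1 g tumor in 10 mL physiological serum). Drug was given ip daily on days 1-9, with cis-platinum 0.5 mg/kg as positive control on the same schedule.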

Experiment [12] concerns Mus musculus. The experiment is described as follows: Survivors at day 60 when a dose of 1.25 mg/kg to B16 melanoma infected mice; 0/10.
Experiment [13] has as its system Mus musculus. Description: Median survival day in P388 cell line when a dose of 100 mg/kg administered intravenously to mice. The format is functional. To be noted: route intravenous. A digest of the protocol:
as §3

Experiment [14] concerns Mus musculus. The experiment is described as follows: Median survival day in P388 cell line when a dose of 20 mg/kg administered intraperitoneally to mice. The conditions noted are these: route intraperitoneal. The format is functional. A digest of the protocol:
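P388 leukaemia in CDF1 hybrid mice, 10 per group. At D0, 10^6 viable cells were inoculated ip, followed by a single ip dose of drug in distilled water on D1. Weight change, median survival day, T/C (treated/control median survival × 100) and survivors at D30 were recorded. Controls were 20 mice.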

In experiment [15] the test system is Mus musculus. The experiment is described as follows: Antitumor activity against P388 cells at a dose of 50 mg/kg administered intravenously to mice. Type of experiment: functional. The conditions noted are these: route intravenous. A digest of the protocol: as §5
In experiment [16] the test system is Mus musculus. The experiment is described as follows: Survivors at day D32 when a dose of 50 mg/kg administered intravenously to mice (C38 adenocarcinoma cell lines) when tested in 10 mice. Type of experiment: functional. To be noted: route intravenous. Summed up: (§6)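 Hybrid BDF1 mice, 10 per test, were implanted sc with a standard 3-mm³ fragment of C38 colon adenocarcinoma. Drug was given iv either on D1 alone or on D2 and D9. Animals were followed per NCI (Geran) protocol.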

For experiment [17], the system named is Mus musculus. The experiment is described as follows: Survivors at day D38 when a dose of 50 mg/kg administered intravenously to C38 adenocarcinoma mice model on D1 when tested in 10 mice. The format is functional. The conditions noted are these: route intravenous. A digest of the protocol: as §6
Experiment [18] deals with Mus musculus. The experiment is described as follows: Survivors at day 30 when a dose of 50 mg/kg administered intravenously to P388 (iv) to L1210 leukemia mice model. The format is functional.
Experiment [19] has as its system Mus musculus. Description: Survivors at day 60 when a dose of 1.25 mg/kg to B16 melanoma infected when tested in 10 mice. Type of experiment: functional.
For experiment [20], the system named is Mus musculus. The experiment is described as follows: Survivors at day 60 when a dose of 5 mg/kg to B16 melanoma infected when tested in 10 mice. The format is functional.
The subject of experiment [21] is Mus musculus. Description: Survivors at day D30 when a dose of 20 mg/kg administered intravenously to L1210 leukemia mice model. Type of experiment: functional. To be noted: route intravenous.
Experiment [22] concerns Mus musculus. Description: Antitumor activity against P388 leukemia in intraperitoneally for 5 days. The format is functional. Summed up:
(§7)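 CDF1 hybrid male or female mice, 10 per group, were inoculated ip with 10^6 viable P388 cells on day 0. Drugs in distilled water were given ip (0.1 mL/10 g body weight) daily D1-5. Vehicle, 5-fluorouracil and BD 84 were given the same way. T/C = median survival day of treated / controls × 100; T/C > 128% was significant; cures counted at D60.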

For experiment [23], the system named is Mus musculus. Description: Median survival day of B16 melanoma infected mice, when a dose of 1.25 mg/kg administered intraperitoneally. To be noted: route intraperitoneal.
Experiment [24] concerns Mus musculus. Description: Median survival day in B16 melanoma cell line when a dose of 2.5 mg/kg administered intraperitoneally to mice. The format is functional. To be noted: route intraperitoneal. A digest of the protocol:
as §2

In experiment [25] the test system is Mus musculus. Description: Median survival day in B16 melanoma cell line when a dose of 30 mg/kg administered intraperitoneally to mice. Type of experiment: functional. The conditions noted are these: route intraperitoneal. A digest of the protocol: as §2
The test system of experiment [26] is Mus musculus. Description: Antitumor activity against B16 melanoma cells at a dose of 20 mg/kg administered intraperitoneally to mice. The format is functional. To be noted: route intraperitoneal. A digest of the protocol: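 Hybrid BD F1 mice were inoculated ip at D0 with 0.5 mL of B16 melanoma homogenate (1 g tumor in 10 mL physiological serum). Drugs were given ip daily D1-9. Cisplatin 0.5 mg/kg was the positive control under the same schedule.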

Experiment [27] relates to Mus musculus. The experiment is described as follows: Antitumor activity against P388 leukemia in mice at a dose of 15 mg/kg administered intraperitoneally for 5 days. Type of experiment: functional. The conditions noted are these: route intraperitoneal. A digest of the protocol:
as §7

In experiment [28] the test system is Mus musculus. The experiment is described as follows: Survivors at day 60 when a dose of 20 mg/kg to B16 melanoma infected mice; 5/10. Type of experiment: functional.
Experiment [29] concerns Mus musculus. The experiment is described as follows: Survivors at day 60 when a dose of 5 mg/kg to B16 melanoma infected mice; 0/10. Type of experiment: functional.
Experiment [30] concerns Mus musculus. Description: Antitumor activity against P388 leukemia in mice at a dose of 30 mg/kg administered intraperitoneally for 5 days. Type of experiment: functional, organism-based. Details: dose 30 mg/kg. Summed up:
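CDF1 hybrid male or female mice, 10 per group, were inoculated ip on day 0 with 10^6 viable P388 leukemia cells. Drug in distilled water was given ip (0.1 mL/10 g body weight) daily on days 1-5, with vehicle, 5-fluorouracil and BD 84 controls given the same way. T/C = median survival of treated/controls × 100; T/C > 128% counted as significant.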

Regarding `CCN(CC)CCCNc1ncc(C)c2c1c1cc(O)ccc1n2C`, the values for the Weight change with Mus musculus [1], in the experiment with Mus musculus [8] and in the experiment with Mus musculus [11] were -1.6 g, -0.7 g and -1 g, respectively. The Median survival day is given as 32.25 with Mus musculus [2], 35.25 in the experiment with Mus musculus [3] and 19 in the experiment with Mus musculus [4]. Further, the T/C is 202% with Mus musculus [5], 132% with Mus musculus [6] and 156% with Mus musculus [7]. The Survivors in the experiment with Mus musculus [9], in the experiment on Mus musculus [10] and with Mus musculus [12] was 0 each time.

Take `Cc1cnc(NCCCN(C)C)c2c3cc(O)ccc3n(C)c12`: the figures for the Median survival day in the experiment with Mus musculus [13], in the experiment on Mus musculus [14] and in the experiment with Mus musculus [23] were 25.75, 18.75 and 29.75, respectively. Further, the figures for the T/C with Mus musculus [15] and in the experiment on Mus musculus [22] were 163% and “Toxic”, respectively. In addition, the Survivors came to 10 with Mus musculus [16]; 10 in the experiment with Mus musculus [17]; 1 in the experiment with Mus musculus [18]; 0 in the experiment with Mus musculus [19]; 1 with Mus musculus [20]; 0 in the experiment with Mus musculus [21].

As for `CCN(CC)CCCNc1[nH]cc(C)c2nc3ccc(O)cc3c1-2`, the Median survival day with Mus musculus [24] was 34; in the experiment with Mus musculus [25], 9. The results for the T/C with Mus musculus [26], with Mus musculus [27] and in the experiment with Mus musculus [30] were 211%, 208% and “Toxic”, respectively. In addition, the Survivors in the experiment on Mus musculus [28] was found to be 5; in the experiment on Mus musculus [29], 0.
